Drawing on ChEMBL document CHEMBL1157679, “Substituted aryl malonamates as new serine beta-lactamase substrates: structure-activity studies” (Bioorg Med Chem, 2010), this text covers kcat/Km, Km and kcat for nine compounds.

Test [1] can be described thus: Ratio of Kcat to Km for beta-lactamase TEM-2. In a few lines:
(§1)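 Steady-state kinetics in 100 mM MOPS, pH 7.5, 25 °C. Substrate stocks were made in DMSO and diluted into buffer to a final DMSO below 5%. Initial rates of enzyme-catalysed turnover were followed spectrophotometrically. Steady-state parameters were derived from these initial rates. Buffer hydrolysis of the substrates was measured separately as pseudo-first-order rate constants.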

A short description of test [2]: Activity at beta-lactamase TEM-2 by spectrophotometry. An outline of the steps: as §1
The nature of test [3]: Inhibition of beta-lactamase TEM-2 assessed as inhibition of cephalothin turnover by spectrophotometry. An outline of the steps: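 TEM-2 enzyme (0.2 μM) was incubated with 3 mM inhibitor in 100 mM MOPS, pH 7.5, at 25 °C (DMSO below 5% final). Residual activity against 0.2 mM cephalothin was read spectrophotometrically over incubation time. Exponential fitting gave pseudo-first-order inactivation constants, which were converted to second-order rate constants.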

Take `O=C(O)c1cccc(OC(=O)C2Cc3ccccc3N(Cc3ccccc3)C2=O)c1` (centres undefined): the kcat/Km in test [1] was under 0.9 M⁻¹ s⁻¹.

For `C[C@H](C(=O)NCc1ccccc1)C(=O)Oc1cccc(C(=O)O)c1`, in test [2], the Km was over 200 µM and the kcat was over 7.2 ×10⁻⁴ /s. The kcat/Km in test [1] is 3.6 M⁻¹ s⁻¹.

In the case of `O=C(CC(=O)Oc1cccc(C(=O)O)c1)NCc1ccccc1`, in test [2], the Michaelis-Menten constant (Km) worked out at 1.42 µM and the kcat was 28 s⁻¹. The kcat/Km in test [1] was 1.95 ×10⁴ /s/M.

Turning to `CN(Cc1ccccc1)C(=O)CC(=O)Oc1cccc(C(=O)O)c1`, the kcat/Km in test [1] is under 0.2 M⁻¹ s⁻¹.

For the compound `O=C(O)c1cccc(OC(=O)C2CCN(Cc3ccccc3)C2=O)c1` (centres undefined), in test [2], the Km is over 220 µM and the kcat was over 1.1 ×10⁻⁴ /s. Also, the kcat/Km in test [1] stood at 0.54 M⁻¹ s⁻¹.

For the compound `O=C(O)c1cccc(OC(=O)C(Cc2ccccc2)C(=O)NCc2ccccc2)c1` (centres undefined), in test [2], the Km was over 200 µM and the kcat was over 9.4 ×10⁻⁴ /s. The kcat/Km in test [1] was 4.7 M⁻¹ s⁻¹.

For the compound `O=C(CP(=O)(O)Oc1cccc(C(=O)O)c1)NCc1ccccc1`, the kcat/Km in test [3] is under 1 M⁻¹ s⁻¹.

`O=C(CC(=O)N(Cc1ccccc1)Cc1ccccc1)Oc1cccc(C(=O)O)c1`: in test [2], the Michaelis constant (Km) worked out at 1800 µM and the kcat stood at 0.21 s⁻¹. Besides, the kcat/Km in test [1] is 1.2 ×10² /s/M.

In the case of `CO[C@@H](C(=O)NCc1ccccc1)C(=O)Oc1cccc(C(=O)O)c1`, the kcat/Km in test [1] is under 6 M⁻¹ s⁻¹.

The term Km denotes the substrate concentration at which the rate is half of its maximum.
